Source: ChEMBL document CHEMBL4627325, “Rational modifications, synthesis and biological evaluation of new potential antivirals for RSV designed to target the M2-1 protein” (Bioorg Med Chem, 2020)

system: Human orthopneumovirus; test: Antiviral activity against Respiratory syncytial virus A strain Long infected in Hep2 cells assessed as reduction in virus-induced cytopathic effect after 5 days by microscopic analysis; assay type: functional, organism-based; settings: HEp-2, 120 h
Procedure, shortened: (§1)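 HEp-2 cells seeded 5×10^3/well in DMEM with 2% heat-inactivated FBS and 1% NEAA, 37°C, 5% CO₂; next day medium replaced with 1:2 serial dilutions of compound (eight concentrations, 0.7-100 μM) and infected with RSV-A Long or RSV-B Wash at moi 0.01 CCID₅₀/cell. CPE scored microscopically (0–5) at day 5; EC₅₀ by logarithmic interpolation as 50% protection; mean of ≥2 independent experiments.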

Compound	EC50 [µM]
O=C(c1ccccc1)N1CCN(C(=S)SCc2nc3ccccc3s2)CC1	44.1
COC(=O)c1ccc(CN2CCN(C(=S)SCc3nc4ccccc4s3)CC2)cc1	14.8
S=C(SCc1nc2ccccc2s1)N1CCN(Cc2ccccc2)CC1	8.3
FC(F)(F)c1cccc(CN2CCN(C(=S)SCc3nc4ccccc4s3)CC2)c1	3.3
FC(F)(F)c1ccc(CN2CCN(C(=S)SCc3nc4ccccc4s3)CC2)cc1	3.31
Cc1ccc(CN2CCN(C(=S)SCc3nc4ccccc4s3)CC2)c(C)c1	4.97
Fc1ccc(CN2CCN(C(=S)SCc3nc4ccccc4s3)CC2)cc1	4.4
S=C(SCc1nc2ccccc2s1)N1CCN(c2ccccc2)CC1	4.4
Cc1cccc(CN2CCN(C(=S)SCc3nc4ccccc4s3)CC2)c1	11.8
Nc1ccn([C@@H]2O[C@@](CO)(CCl)[C@@H](O)[C@H]2F)c(=O)n1 [ALS-8112]	2.6
Cc1cc(C)c(CN2CCN(C(=S)SCc3nc4ccccc4s3)CC2)c(C)c1	42.2
CCOC(=O)c1ccc(CN2CCN(C(=S)SCc3nc4ccccc4s3)CC2)cc1	40.8
O=S(=O)(c1ccccc1)N1CCN(C(=S)SCc2nc3ccccc3s2)CC1	35.3
Cc1ccccc1CN1CCN(C(=S)SCc2nc3ccccc3s2)CC1	10.4
S=C(SCc1nc2ccccc2s1)N1CCN(CCc2ccccc2)CC1	7.7

system: Human orthopneumovirus; test: Antiviral activity against Respiratory syncytial virus B infected in Hep2 cells assessed as reduction in virus-induced cytopathic effect after 5 days by microscopic analysis; assay type: functional, organism-based; settings: HEp-2, 120 h; procedure, shortened: as §1

Compound	EC50 [µM]
O=C(c1ccccc1)N1CCN(C(=S)SCc2nc3ccccc3s2)CC1	24.8
COC(=O)c1ccc(CN2CCN(C(=S)SCc3nc4ccccc4s3)CC2)cc1	3.9
S=C(SCc1nc2ccccc2s1)N1CCN(Cc2ccccc2)CC1	3.9
FC(F)(F)c1cccc(CN2CCN(C(=S)SCc3nc4ccccc4s3)CC2)c1	3.8
Cc1ccc(CN2CCN(C(=S)SCc3nc4ccccc4s3)CC2)cc1	1.32
COc1ccc(CN2CCN(C(=S)SCc3nc4ccccc4s3)CC2)cc1	3
CC(C)(C)c1ccc(CN2CCN(C(=S)SCc3nc4ccccc4s3)CC2)cc1	2.2
Fc1ccc(CN2CCN(C(=S)SCc3nc4ccccc4s3)CC2)cc1	2.5
S=C(SCc1nc2ccccc2s1)N1CCN(c2ccccc2)CC1	1.3
Cc1cccc(CN2CCN(C(=S)SCc3nc4ccccc4s3)CC2)c1	3
Nc1ccn([C@@H]2O[C@@](CO)(CCl)[C@@H](O)[C@H]2F)c(=O)n1 [ALS-8112]	2.6
Cc1cc(C)c(CN2CCN(C(=S)SCc3nc4ccccc4s3)CC2)c(C)c1	20.6
CCOC(=O)c1ccc(CN2CCN(C(=S)SCc3nc4ccccc4s3)CC2)cc1	4
O=S(=O)(c1ccccc1)N1CCN(C(=S)SCc2nc3ccccc3s2)CC1	12.5
Cc1ccccc1CN1CCN(C(=S)SCc2nc3ccccc3s2)CC1	20.6

system: not listed separately; test: Cytotoxicity against human Hep2 cells assessed as reduction in cell viability measured after 5 days by MTS assay; assay type: cell-based; settings: HEp-2 cells
Procedure, shortened: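 Uninfected HEp-2 cultures set up as for the antiviral assay (5×10^3 cells/well, DMEM with 2% FBS and 1% NEAA, 37°C, 5% CO₂) and treated with serial 1:2 compound dilutions; metabolic activity quantified at day 5 by MTS readout to give CC₅₀; mean of ≥2 independent experiments.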

Compound	CC50 at 120 h [µM]
O=C(c1ccccc1)N1CCN(C(=S)SCc2nc3ccccc3s2)CC1	45
COC(=O)c1ccc(CN2CCN(C(=S)SCc3nc4ccccc4s3)CC2)cc1	> 100
S=C(SCc1nc2ccccc2s1)N1CCN(Cc2ccccc2)CC1	> 100
FC(F)(F)c1cccc(CN2CCN(C(=S)SCc3nc4ccccc4s3)CC2)c1	> 100
FC(F)(F)c1ccc(CN2CCN(C(=S)SCc3nc4ccccc4s3)CC2)cc1	> 100
Cc1ccc(CN2CCN(C(=S)SCc3nc4ccccc4s3)CC2)c(C)c1	> 100
Cc1ccc(CN2CCN(C(=S)SCc3nc4ccccc4s3)CC2)cc1	> 100
COc1ccc(CN2CCN(C(=S)SCc3nc4ccccc4s3)CC2)cc1	> 100
CC(C)(C)c1ccc(CN2CCN(C(=S)SCc3nc4ccccc4s3)CC2)cc1	71.7
Fc1ccc(CN2CCN(C(=S)SCc3nc4ccccc4s3)CC2)cc1	> 100
S=C(SCc1nc2ccccc2s1)N1CCN(c2ccccc2)CC1	> 100
Cc1cccc(CN2CCN(C(=S)SCc3nc4ccccc4s3)CC2)c1	> 100
Nc1ccn([C@@H]2O[C@@](CO)(CCl)[C@@H](O)[C@H]2F)c(=O)n1 [ALS-8112]	> 100
Cc1cc(C)c(CN2CCN(C(=S)SCc3nc4ccccc4s3)CC2)c(C)c1	> 100
CCOC(=O)c1ccc(CN2CCN(C(=S)SCc3nc4ccccc4s3)CC2)cc1	> 100
O=S(=O)(c1ccccc1)N1CCN(C(=S)SCc2nc3ccccc3s2)CC1	> 100
Cc1ccccc1CN1CCN(C(=S)SCc2nc3ccccc3s2)CC1	> 100
S=C(SCc1nc2ccccc2s1)N1CCN(CCc2ccccc2)CC1	> 100
